Measured values published in ChEMBL document CHEMBL3272008, “Synthesis and biological actions of 2-substituted quinolizidines” (J Med Chem, 1976).

Key:
Mus musculus [1] = experiment: Depression of spontaneous motor activity in Swiss-Webster mouse at 12.5 mg/kg, ip by photocell cage test relative to control; assay type: functional; conditions: route intraperitoneal
In short: (§1)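 Compound was dissolved in minimal 1.5 M NaH2PO4, diluted with water and given ip. Two mice given the same dose went into each of three photocell actophotometer cages 10 min after the rotarod test started. Counts were taken over 15 min, starting 5 min after placement. A factorial design across cages cancelled differences between units. Results were given as % of control, with significance by Student's t test (p < 0.05).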

Mus musculus [2] = experiment: Depression of forced motor activity in Swiss-Webster mouse at 12.5 mg/kg, ip after 30 mins by rotarod test relative to control; assay type: functional; conditions: route intraperitoneal
In short: (§2)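 Mice were dosed ip with vehicle or compound dissolved in a minimum of 1.5 M NaH2PO4 and diluted with water. On the rotarod, speed was 4 rpm for 30 sec, then 6 rpm for 30 sec, then increased every 30 sec up to a maximum of 50 rpm until the fall. Each mouse had four trials, two per day on two consecutive days, spaced 4–6 hr apart. The fourth trial was run 30 min after dosing. The read-out was trial time (sec) as % of control, with significance by Student's t test (p < 0.05).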

Mus musculus [3] = experiment: Depression of spontaneous motor activity in Swiss-Webster mouse at 50 mg/kg, ip by photocell cage test relative to control; assay type: functional; conditions: route intraperitoneal; in short: as §1
Mus musculus [4] = experiment: Depression of forced motor activity in Swiss-Webster mouse at 25 mg/kg, ip after 30 mins by rotarod test relative to control; assay type: functional; conditions: route intraperitoneal; in short: as §2
Mus musculus [5] = experiment: Depression of forced motor activity in Swiss-Webster mouse at 50 mg/kg, ip after 30 mins by rotarod test relative to control; assay type: functional; conditions: route intraperitoneal; in short: as §2
[6] = Acute toxicity in ip dosed Swiss-Webster mouse administered as single dose after 7 days; assay type: organism-based; conditions: in vivo
In short: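 Mice given a single ip dose at each of four dose levels; lethality followed over 7 days; LD50 with 95% confidence limits estimated by the method of Weil. Compounds dissolved in minimal 1.5 M NaH2PO4, diluted with water; haloperidol in minimal 50% (w/v) tartaric acid-water.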

Mus musculus [7] = experiment: Depression of spontaneous motor activity in Swiss-Webster mouse at 25 mg/kg, ip by photocell cage test relative to control; assay type: functional; conditions: route intraperitoneal; in short: as §1
Mus musculus [8] = experiment: Depression of forced motor activity in Swiss-Webster mouse at 60 mg/kg, ip after 30 mins by rotarod test relative to control; assay type: functional; conditions: route intraperitoneal
In short: (§3)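 Rotarod in mice: rod at 4 rpm for 30 sec, 6 rpm next 30 sec, then stepped up every 30 sec (max 50 rpm) until fall. Six mice at a time, four trials (two per day, 4–6 hr apart, two consecutive days); vehicle or compound ip 30 min before fourth trial. Time on rod as % of control; Student's t test, p < 0.05.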

Mus musculus [9] = experiment: Depression of forced motor activity in Swiss-Webster mouse at 15 mg/kg, ip after 30 mins by rotarod test relative to control; assay type: functional; conditions: route intraperitoneal; in short: as §3
Mus musculus [10] = experiment: Depression of spontaneous motor activity in Swiss-Webster mouse at 60 mg/kg, ip by photocell cage test relative to control; assay type: functional; conditions: route intraperitoneal
In short: (§4)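 Spontaneous activity in three photocell cages: two mice given the same ip dose placed per cage 10 min after rotarod start; 15-min count begun 5 min after placement. Each dose run in factorial design across all three cages to offset unit sensitivity. Counts expressed as % of control; Student's t test, p < 0.05.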

Mus musculus [11] = experiment: Depression of forced motor activity in Swiss-Webster mouse at 30 mg/kg, ip after 30 mins by rotarod test relative to control; assay type: functional; conditions: route intraperitoneal; in short: as §3
Mus musculus [12] = experiment: Depression of spontaneous motor activity in Swiss-Webster mouse at 30 mg/kg, ip by photocell cage test relative to control; assay type: functional; conditions: route intraperitoneal; in short: as §4
Mus musculus [13] = experiment: Depression of spontaneous motor activity in Swiss-Webster mouse at 15 mg/kg, ip by photocell cage test relative to control; assay type: functional; conditions: route intraperitoneal; in short: as §4
Mus musculus [14] = experiment: Depression of spontaneous motor activity in Swiss-Webster mouse at 100 mg/kg, ip by photocell cage test relative to control; assay type: functional; conditions: route intraperitoneal; in short: as §4
Mus musculus [15] = experiment: Depression of forced motor activity in Swiss-Webster mouse at 100 mg/kg, ip after 30 mins by rotarod test relative to control; assay type: functional; conditions: route intraperitoneal; in short: as §3

| Structure (SMILES) | Activity (Mus musculus [1]) [%] | Activity (Mus musculus [2]) [%] | Activity (Mus musculus [3]) [%] | Activity (Mus musculus [4]) [%] | Activity (Mus musculus [5]) [%] | LD50 at 168 h [6] [mg/kg] | Activity (Mus musculus [7]) [%] | Activity (Mus musculus [8]) [%] | Activity (Mus musculus [9]) [%] | Activity (Mus musculus [10]) [%] | Activity (Mus musculus [11]) [%] | Activity (Mus musculus [12]) [%] | Activity (Mus musculus [13]) [%] | Activity (Mus musculus [14]) [%] | Activity (Mus musculus [15]) [%] |
| --- | --- | --- | --- | --- | --- | --- | --- | --- | --- | --- | --- | --- | --- | --- | --- |
| O[C@@]1(c2ccc(C(F)(F)F)cc2)CCN2CCCCC2C1 (single isomer, unassigned) | 49.7 | 99.3 | 45.2 | 92.3 | 83.5 | 130 | 82.7 | – | – | – | – | – | – | – | – |
| O[C@@]1(c2cccc(Cl)c2)CCN2CCCCC2C1 (single isomer, unassigned) | – | – | – | – | – | 180 | – | 51.4 | 96.5 | 44.3 | 105 | 154.9 | 166.7 | – | – |
| O[C@@]1(c2cccc(C(F)(F)F)c2)CCN2CCCCC2C1 (single isomer, unassigned) | – | – | 111 | 97.9 | 100.5 | 262 | 119 | – | – | – | – | – | – | 5.5 | 29.6 |
